Results on 19 molecules are retold here after ChEMBL document CHEMBL2093137, “WHO-TDR NTD Screening”.

Molecules are shown by their SMILES. ≈ marks a conversion by molar mass, not a printed value.

Data set [1] in a line: WHO-TDR: Cytotoxicity. It counts as toxicity, cell-based. The following applies: human, MRC5 cells.
A further data set deals with Plasmodium falciparum K1. Kind of data set: WHO-TDR: Malaria. It counts as functional, organism-based, Homo sapiens. As to conditions: Erythrocyte. In short, it runs like this: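 Whole-organism screen of a 10,000-compound diverse library from Life Chemicals, filtered for drug-likeness and reactive groups, against intra-erythrocytic Plasmodium falciparum K1 strain in human red blood cells. The assay followed previously published standard procedures, with a reference drug as positive control. Antiplasmodial potency is reported as IC50.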

A further data set concerns Trypanosoma cruzi. Kind of data set: WHO-TDR: Chagas disease. It counts as functional, organism-based, Homo sapiens. The following applies: MRC5. In short, it runs like this: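 Intracellular amastigotes of the Trypanosoma cruzi Tulahuen CL2 beta-galactosidase strain, grown in MRC-5SV2 human lung fibroblast host cells, were tested in a whole-organism screen. The compounds came from a 10,000-member diverse Life Chemicals library that had been filtered for drug-likeness and reactive groups. Previously published standard procedures were followed, with a reference drug as positive control, and potency is reported as IC50.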

The next data set relates to Brugia malayi. Kind of data set: WHO-TDR: Lymphatic Filariasis. It counts as functional. Set-up: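 tested at 10 µM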. In a few lines:
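Percent inhibition and IC50 describe activity against Brugia malayi microfilariae in a whole-organism screen. The screen used previously published standard procedures with reference drugs as positive controls. Compounds came from a diverse Life Chemicals library of 10,000, filtered for drug-likeness and reactive groups.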

Data set [2] relates to Trypanosoma brucei brucei. Kind of data set: WHO-TDR: Human African Trypanosomiasis (HAT). It counts as functional, organism-based. As to conditions: Squib-427. In a few lines:
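Whole-organism screen of a 10,000-compound diverse library from Life Chemicals, filtered for drug-likeness and reactive groups, against bloodstream forms of Trypanosoma brucei Squib 427 strain. The assay followed previously published standard procedures, with reference drugs as positive controls. Antiparasitic potency is reported as IC50.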

In a further data set the test system is Leishmania infantum. Kind of data set: WHO-TDR: Leishmaniasis. It is filed as functional, organism-based, Mus musculus. As to conditions: Macrophage. In a few lines:
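Whole-organism screen of a 10,000-compound diverse library from Life Chemicals, filtered for drug-likeness and reactive groups, against intracellular amastigotes of Leishmania infantum MHOM/MA(BE)/67 in murine peritoneal macrophage host cells. The assay followed previously published standard procedures, with a reference drug as positive control. Antiparasitic potency is reported as IC50.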

The next data set relates to Schistosoma mansoni. Kind of data set: WHO-TDR: Schistosomiasis. On the set-up: concentration or dose not given beside the values. It is filed as functional. In a few lines:
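Larval and/or adult Schistosoma mansoni (Puerto Rican strain) were tested whole against 10,000 diverse compounds from Life Chemicals. The procedure was a previously published standard one, using a reference drug as positive control. Results are expressed as percent inhibition and IC50.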

A further data set concerns Onchocerca ochengi. Kind of data set: WHO-TDR: Onchocerciasis. Set-up: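 at 12.5 µM on microfilariae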. It is filed as functional. In a few lines:
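Onchocerca ochengi or Onchocerca lienalis, animal pathogens used as surrogates for the human parasite, were screened as whole microfilariae against a 10,000-compound diverse library from Life Chemicals. The reported measures of activity are percent inhibition and IC50.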

The IC50 is the concentration needed to halve the response being measured. By % Inhibition is commonly meant the share of the control response that was lost under treatment. Regarding `O=C(NCCNC(=O)c1cccc(Cl)c1)c1ccc(NC(=O)c2ccc(F)cc2)cc1`, the IC50 in data set [1] was greater than 13.2 µg/mL; with Plasmodium falciparum K1, greater than 13.2 µg/mL; in the data set on Trypanosoma cruzi, greater than 13.2 µg/mL; in data set [2], greater than 13.2 µg/mL; in the data set with Leishmania infantum, 0.427 µg/mL (≈ 0.971 µM). In addition, the “% Inhibition” value in the data set on Brugia malayi, with Schistosoma mansoni and in the data set with Onchocerca ochengi was 0% throughout.

`NC(=O)Cc1csc(SCC(=O)c2ccccc2)n1`: the IC50 in data set [1] is greater than 8.77 µg/mL; with Plasmodium falciparum K1, greater than 8.77 µg/mL; in the data set on Trypanosoma cruzi, greater than 8.77 µg/mL; in data set [2] it was greater than 8.77 µg/mL; with Leishmania infantum it was 0.284 µg/mL (≈ 0.971 µM). Further, the “% Inhibition” value in the data set with Brugia malayi came out at 0%; with Schistosoma mansoni, 16.7%; with Onchocerca ochengi, 0%.

With `O=S(=O)(CCCOc1ccc(F)cc1)N1CCc2ccccc21`, the IC50 was greater than 10.1 µg/mL in data set [1]; greater than 10.1 µg/mL in the data set on Plasmodium falciparum K1; 3.09 µg/mL (≈ 9.2 µM) with Trypanosoma cruzi; 3.22 µg/mL (≈ 9.6 µM) in data set [2]; greater than 10.1 µg/mL in the data set with Leishmania infantum. In addition, the figures for the “% Inhibition” value with Brugia malayi, with Schistosoma mansoni and with Onchocerca ochengi were 0%, 0% and 100%, respectively.

As for `COc1ccc(S(=O)(=O)NCC(c2cccc3ccccc23)N(C)C)cc1C` (configuration not stated), the IC50 is greater than 12 µg/mL in data set [1]; greater than 12 µg/mL with Plasmodium falciparum K1; greater than 12 µg/mL with Trypanosoma cruzi; 4.02 µg/mL (≈ 10.1 µM) in data set [2]; greater than 12 µg/mL in the data set on Leishmania infantum. Moreover, the entries for the “% Inhibition” value in the data set with Brugia malayi, in the data set on Schistosoma mansoni and with Onchocerca ochengi were 0%, 0% and 100%, respectively.

As for `CS(=O)(=O)N1CCCC1C(=O)Nc1nc(-c2ccc(Cl)s2)cs1` (configuration not stated), the IC50 was greater than 11.8 µg/mL in data set [1]; 3.6 µg/mL (≈ 9.18 µM) in the data set with Plasmodium falciparum K1; greater than 11.8 µg/mL in the data set with Trypanosoma cruzi; greater than 11.8 µg/mL in data set [2]; greater than 11.8 µg/mL in the data set with Leishmania infantum. The “% Inhibition” value turned out to be 0% in the data set on Brugia malayi, 0% in the data set on Schistosoma mansoni and 100% with Onchocerca ochengi.

Take `Cc1cccc(Nc2ccc(NCCNC(=O)Nc3ccc(F)cc3)nn2)n1`: the IC50 in data set [1] was greater than 11.4 µg/mL; with Plasmodium falciparum K1 it was 8.36 µg/mL (≈ 21.9 µM); with Trypanosoma cruzi it was greater than 11.4 µg/mL; in data set [2] it was greater than 11.4 µg/mL; in the data set with Leishmania infantum, greater than 11.4 µg/mL. Also, the “% Inhibition” value in the data set with Brugia malayi stood at 0%; with Schistosoma mansoni it was 0%; in the data set with Onchocerca ochengi it was 100%.

Consider `Cc1cc(C(=O)Nc2nc(-c3cccnc3)cs2)on1`, for which the IC50 is greater than 8.59 µg/mL in data set [1]; greater than 8.59 µg/mL with Plasmodium falciparum K1; 4.16 µg/mL (≈ 14.5 µM) with Trypanosoma cruzi; greater than 8.59 µg/mL in data set [2]; 0.278 µg/mL (≈ 0.971 µM) in the data set with Leishmania infantum. Besides, the “% Inhibition” value with Brugia malayi is 20%; in the data set on Schistosoma mansoni it was 25%; with Onchocerca ochengi, 0%.

Consider `COc1ccc(Cl)cc1NC(=O)CSc1ccc(NC(=O)C2CC2)nn1`, for which the IC50 (in data set [1]; with Plasmodium falciparum K1; in the data set with Trypanosoma cruzi; in data set [2]; with Leishmania infantum) was greater than 11.8 µg/mL in each case. The “% Inhibition” value is recorded as 0% with Brugia malayi, 33.3% with Schistosoma mansoni and 100% in the data set with Onchocerca ochengi.

Take `O=C(NCCNc1ccc(Nc2ccccn2)nn1)c1ccc(C(F)(F)F)cc1`: the IC50 in data set [1] is 7.71 µg/mL (≈ 19.2 µM); in the data set on Plasmodium falciparum K1, 7.28 µg/mL (≈ 18.1 µM); in the data set with Trypanosoma cruzi it was greater than 12.1 µg/mL; in data set [2], 11 µg/mL (≈ 27.5 µM); in the data set with Leishmania infantum it was greater than 12.1 µg/mL. Besides, the figures for the “% Inhibition” value with Brugia malayi, in the data set with Schistosoma mansoni and in the data set with Onchocerca ochengi were 50%, 0% and 100%, respectively.

On to `O=C(Nc1nc(-c2ccccn2)cs1)C1CCN(S(=O)(=O)c2ccc(Cl)cc2)CC1`, for which the IC50 in data set [1] is greater than 13.9 µg/mL; with Plasmodium falciparum K1, 12.7 µg/mL (≈ 27.5 µM); in the data set on Trypanosoma cruzi it was 4.3 µg/mL (≈ 9.28 µM); in data set [2], 4.13 µg/mL (≈ 8.93 µM); with Leishmania infantum it was greater than 13.9 µg/mL. Moreover, the “% Inhibition” value is given as 0% in the data set on Brugia malayi, 0% in the data set on Schistosoma mansoni and 100% in the data set on Onchocerca ochengi.

`CC(C)(C)C(=O)N1CCc2ccc(NC(=O)Cc3cccs3)cc21`: the IC50 in data set [1] is greater than 10.3 µg/mL; with Plasmodium falciparum K1, greater than 10.3 µg/mL; with Trypanosoma cruzi, 4.11 µg/mL (≈ 12 µM); in data set [2], greater than 10.3 µg/mL; in the data set on Leishmania infantum, 0.333 µg/mL (≈ 0.972 µM). Moreover, the “% Inhibition” value worked out at 0% in the data set on Brugia malayi, 0% in the data set on Schistosoma mansoni and 50% in the data set with Onchocerca ochengi.

Consider `O=S(=O)(NCCNc1ccc(Nc2ccncc2)nn1)c1cc(Cl)ccc1Cl`, for which the IC50 in data set [1] was greater than 13.2 µg/mL; in the data set on Plasmodium falciparum K1, 9.79 µg/mL (≈ 22.3 µM); in the data set on Trypanosoma cruzi, greater than 13.2 µg/mL; in data set [2], greater than 13.2 µg/mL; with Leishmania infantum, greater than 13.2 µg/mL. Also, the “% Inhibition” value in the data set with Brugia malayi is on record as 0%; in the data set with Schistosoma mansoni it was 0%; in the data set with Onchocerca ochengi, 100%.

As for `Cc1ccc(S(=O)(=O)N(CC(O)CNCc2ccco2)c2ccc(F)cc2)cc1` (configuration not stated), the IC50 in data set [1] is greater than 16.2 µg/mL; in the data set with Plasmodium falciparum K1, 1.27 µg/mL (≈ 3.04 µM); with Trypanosoma cruzi it was 5.67 µg/mL (≈ 13.5 µM); in data set [2] it was 5.19 µg/mL (≈ 12.4 µM); in the data set with Leishmania infantum, greater than 16.2 µg/mL. In addition, the “% Inhibition” value with Brugia malayi was determined as 0%; with Schistosoma mansoni it was 0%; with Onchocerca ochengi it was 100%.

For the molecule `C=CCn1c(Sc2nc3ccccc3o2)nc2c1c(=O)[nH]c(=O)n2C`, the IC50 in data set [1] is greater than 10.7 µg/mL; with Plasmodium falciparum K1 it was 10.7 µg/mL (≈ 30 µM); with Trypanosoma cruzi, 4.04 µg/mL (≈ 11.4 µM); in data set [2], 0.337 µg/mL (≈ 0.948 µM); in the data set on Leishmania infantum, greater than 10.7 µg/mL. Further, the “% Inhibition” value is 20% in the data set on Brugia malayi, 0% in the data set on Schistosoma mansoni and 0% with Onchocerca ochengi.

`O=C1C=CC(=O)N1c1ccccc1F`: the IC50 was 1.81 µg/mL (≈ 9.48 µM) in data set [1]; greater than 5.73 µg/mL in the data set with Plasmodium falciparum K1; 3.28 µg/mL (≈ 17.2 µM) with Trypanosoma cruzi; greater than 5.73 µg/mL in data set [2]; greater than 5.73 µg/mL in the data set on Leishmania infantum. Besides, the entries for the “% Inhibition” value in the data set on Brugia malayi, with Schistosoma mansoni and in the data set on Onchocerca ochengi were 20%, 0% and 100%, respectively.

`CC(CC(=O)N1CCC(Cc2ccccc2)CC1)CC1=Nc2ccccc2S(=O)(=O)N1` (configuration not stated): the IC50 in data set [1] is greater than 13.2 µg/mL; in the data set with Plasmodium falciparum K1, greater than 13.2 µg/mL; with Trypanosoma cruzi, 6.58 µg/mL (≈ 15 µM); in data set [2] it was greater than 13.2 µg/mL; in the data set on Leishmania infantum, greater than 13.2 µg/mL. Further, the results for the “% Inhibition” value with Brugia malayi, in the data set on Schistosoma mansoni and in the data set with Onchocerca ochengi were 0%, 0% and 100%, respectively.

On to `Cc1ccc(-c2nc(CSc3nc(O)cc(C(F)(F)F)n3)c(C)o2)cc1`, for which the IC50 in data set [1] is greater than 11.4 µg/mL; in the data set on Plasmodium falciparum K1, 11.4 µg/mL (≈ 30 µM); with Trypanosoma cruzi it was greater than 11.4 µg/mL; in data set [2] it was greater than 11.4 µg/mL; in the data set on Leishmania infantum, greater than 11.4 µg/mL. Moreover, the “% Inhibition” value was determined as 20% in the data set on Brugia malayi, 0% with Schistosoma mansoni and 100% with Onchocerca ochengi.

As for `O=C(Nc1nnc(-c2ccc(Br)s2)o1)C1CCCN1S(=O)(=O)c1cccs1` (configuration not stated), the IC50 was greater than 14.7 µg/mL in data set [1]; greater than 14.7 µg/mL in the data set on Plasmodium falciparum K1; greater than 14.7 µg/mL in the data set on Trypanosoma cruzi; 6.68 µg/mL (≈ 13.6 µM) in data set [2]; 0.475 µg/mL (≈ 0.971 µM) with Leishmania infantum. Moreover, the results for the “% Inhibition” value in the data set with Brugia malayi, in the data set with Schistosoma mansoni and in the data set with Onchocerca ochengi were 0%, 8.3% and 0%, respectively.

Consider `Cc1cccc(Nc2ccc(NCCNC(=O)Nc3ccccc3)nn2)n1`, for which the IC50 in data set [1] is 10.4 µg/mL (≈ 28.7 µM); with Plasmodium falciparum K1, 4.75 µg/mL (≈ 13.1 µM); with Trypanosoma cruzi, greater than 10.9 µg/mL; in data set [2], greater than 10.9 µg/mL; in the data set on Leishmania infantum it was greater than 10.9 µg/mL. The figures for the “% Inhibition” value in the data set on Brugia malayi, in the data set with Schistosoma mansoni and with Onchocerca ochengi were 0%, 0% and 100%, respectively.
